Here are results for one compound from article PMC4857835 (Investigative Ophthalmology & Visual Science, 2016).

The structures appear in SMILES notation.

In series [1] the target is human PKal (plasma kallikrein) (Homo sapiens, UniProt P03952). Briefly: PKal protease activity assay, fluorogenic substrate H-D-Pro-Phe-Arg-AFC. Type of series: biochemical. In a few lines: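 Purified human plasma kallikrein with fluorogenic H-D-Pro-Phe-Arg-AFC at its Km concentration, plus test compound. Fluorescence is followed over 5 min and the linear rate per min is taken. IC50 is the concentration giving 50% inhibition of uninhibited activity (100%). Fold selectivity is each related protease's IC50 relative to the human PKal IC50.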
Chain of human PKal (plasma kallikrein) (P03952 391-638 limits assumed): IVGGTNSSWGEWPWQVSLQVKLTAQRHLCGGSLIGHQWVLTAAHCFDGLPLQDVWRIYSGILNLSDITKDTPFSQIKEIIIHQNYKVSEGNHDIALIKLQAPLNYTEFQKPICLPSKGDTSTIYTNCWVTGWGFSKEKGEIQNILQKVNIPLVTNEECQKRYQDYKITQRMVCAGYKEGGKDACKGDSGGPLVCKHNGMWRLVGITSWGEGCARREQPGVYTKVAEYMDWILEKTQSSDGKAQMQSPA
Chain of human PKal (plasma kallikrein) (P03952 20-390 partner limits assumed): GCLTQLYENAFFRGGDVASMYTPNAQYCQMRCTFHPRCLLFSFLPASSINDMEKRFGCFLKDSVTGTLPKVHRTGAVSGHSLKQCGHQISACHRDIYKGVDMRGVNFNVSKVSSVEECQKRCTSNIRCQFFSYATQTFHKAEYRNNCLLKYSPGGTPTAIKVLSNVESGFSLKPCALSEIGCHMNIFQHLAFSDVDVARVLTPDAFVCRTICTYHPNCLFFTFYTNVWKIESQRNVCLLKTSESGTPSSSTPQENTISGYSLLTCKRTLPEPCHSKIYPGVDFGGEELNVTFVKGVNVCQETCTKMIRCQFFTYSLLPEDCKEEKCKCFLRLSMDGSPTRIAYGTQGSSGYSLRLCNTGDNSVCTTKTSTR

For series [2], the target named is mouse PKal (plasma kallikrein) (Mus musculus, UniProt P26262). Briefly: PKal protease activity assay, fluorogenic substrate H-D-Pro-Phe-Arg-AFC. Type of series: biochemical. In outline: (§1)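 Purified mouse or rat plasma kallikrein with fluorogenic H-D-Pro-Phe-Arg-AFC at substrate Km, with test compound present. Liberated fluorescence is monitored over 5 min and the linear rate per min is calculated. IC50 is the inhibitor concentration giving 50% inhibition of uninhibited enzyme activity (100%).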
Chain of mouse PKal (plasma kallikrein) (P26262 391-638 limits assumed): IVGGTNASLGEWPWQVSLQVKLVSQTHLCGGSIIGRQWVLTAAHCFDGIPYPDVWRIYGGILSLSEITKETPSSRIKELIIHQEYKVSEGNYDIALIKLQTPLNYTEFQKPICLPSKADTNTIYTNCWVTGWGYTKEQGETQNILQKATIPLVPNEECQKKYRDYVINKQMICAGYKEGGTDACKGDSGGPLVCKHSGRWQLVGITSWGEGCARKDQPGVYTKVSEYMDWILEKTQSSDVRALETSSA
Chain of mouse PKal (plasma kallikrein) (P26262 20-390 partner limits assumed): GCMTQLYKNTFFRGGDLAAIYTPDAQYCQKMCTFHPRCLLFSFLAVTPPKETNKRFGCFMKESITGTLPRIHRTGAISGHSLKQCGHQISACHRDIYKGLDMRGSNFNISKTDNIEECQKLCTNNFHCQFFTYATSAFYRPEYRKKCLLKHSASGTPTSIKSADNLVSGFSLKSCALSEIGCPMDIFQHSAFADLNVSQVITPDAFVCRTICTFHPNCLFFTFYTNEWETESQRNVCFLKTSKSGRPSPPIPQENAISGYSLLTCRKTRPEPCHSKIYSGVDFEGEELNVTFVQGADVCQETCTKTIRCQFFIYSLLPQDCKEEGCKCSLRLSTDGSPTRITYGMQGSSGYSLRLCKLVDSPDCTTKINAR

Series [3] concerns the target rat PKal (plasma kallikrein) (Rattus norvegicus, UniProt P14272). Described as above. The series is classed as biochemical. In outline:
as §1

A further series addresses thrombin (Homo sapiens, UniProt P00734). Briefly: Trypsin-like protease enzyme activity assay. Type of series: biochemical. In a few lines:
(§2)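 Each human protease (plasmin, thrombin, trypsin, KLK1, factor XIa) is run with a suitable fluorogenic substrate. Km comes from a standard Michaelis-Menten transformation, and assays run at substrate Km. Fluorescence is read over 5 min and the linear rate per min is expressed as % activity. IC50 is 50% inhibition of uninhibited activity, and fold selectivity is relative to the human PKal IC50.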

Another series concerns the target plasmin (Homo sapiens, UniProt P00747). Briefly: Trypsin-like protease enzyme activity assay. Type of series: biochemical. In outline: as §2
A further series deals with KLK1 tissue kallikrein (Homo sapiens, UniProt P06870). Briefly: Trypsin-like protease enzyme activity assay. The series is classed as biochemical. In outline: as §2
Chain of KLK1 tissue kallikrein (P06870 25-262): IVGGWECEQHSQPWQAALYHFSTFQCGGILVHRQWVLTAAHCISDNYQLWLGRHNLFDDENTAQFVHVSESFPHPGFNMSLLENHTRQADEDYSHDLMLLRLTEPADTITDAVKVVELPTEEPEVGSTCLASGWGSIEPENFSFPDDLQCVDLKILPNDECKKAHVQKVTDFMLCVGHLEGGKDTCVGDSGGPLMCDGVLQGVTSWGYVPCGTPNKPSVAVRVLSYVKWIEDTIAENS
The target of another series is trypsin. Briefly: Trypsin-like protease enzyme activity assay. Type of series: biochemical, human. In outline:
as §2

The next series has as its target factor XIa (Homo sapiens, UniProt P03951). Briefly: Trypsin-like protease enzyme activity assay. Type of series: biochemical. In outline:
as §2

The nature of series [4]: In vivo pharmacokinetics following subcutaneous dosing. On the set-up: species or system male SD rats. The note with it: male, SD, rat, plasma, sc, 10 mg/kg.
Series [5] concerns VEGF-induced retinal thickening. Briefly: VEGF-induced retinal thickening in mice. The series is classed as in vivo, WT mice (C57Bl/6). The note with it: 1.60 mg/kg/d s.c. osmotic pump, VEGF 100 ng/eye.
The test system is the same in series [6]. Briefly: VEGF-induced retinal thickening in rats. Type of series: in vivo, Sprague-Dawley rats. As to conditions: 0.58 mg/kg/d s.c. osmotic pump, VEGF 10 ng/eye, 48 hours, P < 0.001. In a few lines: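 Male Sprague-Dawley rats (10 weeks) got test compound 0.58 mg/kg/d or vehicle (10% PEG400 in PBS) by s.c. osmotic pump, started 1 day before 5 µL intravitreal VEGF 10 ng/eye or PBS. SD-OCT (2.5×2.5 mm volume centred on the optic nerve head) gave RPE-to-RNFL thickness 800 µm from centre at baseline, 24 and 48 h. Change from baseline was compared with vehicle-treated rats.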

Chain of factor XIa (P03951 388-625 limits assumed): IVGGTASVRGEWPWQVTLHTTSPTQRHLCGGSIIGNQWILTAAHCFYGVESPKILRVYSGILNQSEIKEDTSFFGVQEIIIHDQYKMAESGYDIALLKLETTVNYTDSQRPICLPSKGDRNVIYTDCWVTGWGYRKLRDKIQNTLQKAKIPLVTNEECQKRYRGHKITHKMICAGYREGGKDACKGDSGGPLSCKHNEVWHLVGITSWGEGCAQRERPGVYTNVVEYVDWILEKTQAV
Chain of factor XIa (P03951 19-387 partner limits assumed): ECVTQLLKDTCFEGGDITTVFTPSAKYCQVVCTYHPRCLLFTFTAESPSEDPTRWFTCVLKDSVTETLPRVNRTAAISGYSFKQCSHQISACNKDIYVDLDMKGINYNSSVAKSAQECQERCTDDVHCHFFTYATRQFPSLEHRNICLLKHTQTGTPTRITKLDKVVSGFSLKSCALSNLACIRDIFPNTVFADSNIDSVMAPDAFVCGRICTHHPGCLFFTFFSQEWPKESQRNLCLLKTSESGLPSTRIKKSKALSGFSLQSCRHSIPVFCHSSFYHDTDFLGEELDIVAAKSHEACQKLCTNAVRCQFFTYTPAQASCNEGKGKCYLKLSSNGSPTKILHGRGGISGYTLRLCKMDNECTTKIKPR
Chain of plasmin (P00747 581-810 limits assumed): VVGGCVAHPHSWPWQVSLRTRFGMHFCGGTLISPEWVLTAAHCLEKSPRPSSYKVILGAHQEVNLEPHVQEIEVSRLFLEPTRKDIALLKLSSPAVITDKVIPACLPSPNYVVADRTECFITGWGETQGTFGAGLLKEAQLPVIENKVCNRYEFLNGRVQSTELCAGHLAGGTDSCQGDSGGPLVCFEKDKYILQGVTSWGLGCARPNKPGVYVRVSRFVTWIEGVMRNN
Chain of plasmin (P00747 97-580 partner limits assumed): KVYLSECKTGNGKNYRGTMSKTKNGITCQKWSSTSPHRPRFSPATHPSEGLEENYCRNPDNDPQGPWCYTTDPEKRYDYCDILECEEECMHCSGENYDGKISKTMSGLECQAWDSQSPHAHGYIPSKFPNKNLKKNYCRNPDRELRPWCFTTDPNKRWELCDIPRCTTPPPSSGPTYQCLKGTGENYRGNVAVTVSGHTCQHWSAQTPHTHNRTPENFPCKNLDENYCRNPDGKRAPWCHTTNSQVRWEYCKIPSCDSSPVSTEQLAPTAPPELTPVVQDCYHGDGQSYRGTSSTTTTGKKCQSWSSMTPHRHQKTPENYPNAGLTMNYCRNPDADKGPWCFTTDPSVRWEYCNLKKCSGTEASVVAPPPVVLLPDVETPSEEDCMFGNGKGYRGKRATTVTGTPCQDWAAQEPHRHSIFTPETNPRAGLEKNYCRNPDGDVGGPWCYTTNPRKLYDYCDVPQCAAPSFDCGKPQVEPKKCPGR
Chain of rat PKal (plasma kallikrein) (P14272 391-638 limits assumed): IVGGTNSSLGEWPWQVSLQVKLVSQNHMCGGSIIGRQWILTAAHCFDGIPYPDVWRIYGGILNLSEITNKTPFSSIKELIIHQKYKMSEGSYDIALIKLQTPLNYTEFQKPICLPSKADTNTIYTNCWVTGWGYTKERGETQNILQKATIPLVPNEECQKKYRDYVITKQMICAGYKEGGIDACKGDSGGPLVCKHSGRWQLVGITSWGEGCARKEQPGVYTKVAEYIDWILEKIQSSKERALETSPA
Chain of rat PKal (plasma kallikrein) (P14272 20-390 partner limits assumed): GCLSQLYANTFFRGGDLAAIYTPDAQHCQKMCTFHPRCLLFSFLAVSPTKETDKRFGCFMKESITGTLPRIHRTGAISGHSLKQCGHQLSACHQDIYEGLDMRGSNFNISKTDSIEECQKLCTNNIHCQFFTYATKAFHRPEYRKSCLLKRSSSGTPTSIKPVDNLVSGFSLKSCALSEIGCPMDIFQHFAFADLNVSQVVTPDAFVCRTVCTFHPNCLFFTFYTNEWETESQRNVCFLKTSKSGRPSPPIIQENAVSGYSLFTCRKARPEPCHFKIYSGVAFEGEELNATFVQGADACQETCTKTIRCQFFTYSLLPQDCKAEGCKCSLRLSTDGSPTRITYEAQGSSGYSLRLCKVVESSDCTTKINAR

With `CCOc1ccc(C[C@@H](N)C(=O)N[C@@H](Cc2ccccc2)C(=O)NC2CCN(C(=N)N)CC2)cc1.O=C(O)C(F)(F)F.O=C(O)C(F)(F)F` [VA999272, (R)-2-amino-N-[(S)-1-(1-carbamimidoyl-piperidin-4-ylcarbamoyl)-2-phenyl-ethyl]-3-(4-ethoxy-phenyl)-propionamide ditrifluoroacetate], the IC50 in series [1] came out at 0.00398 ± 0.00361 µM; in series [2], 0.00118 ± 0.00025 µM; in series [3], 0.00654 ± 0.00076 µM; on thrombin, 9.1 µM; on plasmin, 23.1 µM; against KLK1 tissue kallikrein it was 33.5 µM. Moreover, the IC50 on trypsin (read-out: Mean IC50 Trypsin, substrate at Km) was 38.9 µM; at factor XIa, more than 10 µM. For the same compound, the “Fold selectivity to human PKal” value is reported as 1 in series [1] (PKal itself (reference)); 2291 on thrombin (thrombin IC50 vs human PKal IC50); 5821 on plasmin (plasmin IC50 vs human PKal IC50); 8414 on KLK1 tissue kallikrein (KLK1 IC50 vs human PKal IC50); 9772 in the series on trypsin (trypsin IC50 vs human PKal IC50); more than 2513 at factor XIa (factor XIa IC50 vs human PKal IC50). The “selectivity to PKal over closely related trypsin-like serine proteases” value in [1] (vs KLK1, factor XIIa, factor XIa, thrombin, plasmin, trypsin) is given as more than 1000 fold. Moreover, the concentration in series [4] peaked (Cmax) at 974 ng/mL. Moreover, in series [4], the Tmax is 1.5 h. The same compound yielded a half-life in series [4] of 3.55 h. The “reduction of VEGF effect on retinal thickness vs vehicle-treated” value was 36% in [5] (24 hours, P = 0.039) and 57% in series [5] (48 hours, P < 0.001). Further, in series [6], the “reduction of VEGF-induced retinal thickening vs vehicle-treated” value came to 53%.
